The source of these data is article PMC10076185 (Experimental eye research, 2023).

What all share (assay): SPR, protein immobilised by amine coupling, OneStep injection
Common to all, as to assay type: binding
(In general: In SPR one partner is held on a chip, and binding of the other changes the refractive index at the surface.)

Experiment [1] deals with GSTP1 (Homo sapiens, UniProt P09211). In short, it runs like this: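 Human GSTP1 was expressed in E. coli and purified in-house, then amine-coupled to a carboxyl chip with an unmodified reference surface. Test compound in 100% DMSO was diluted to 1–100 µM in running buffer (10 mM PBS, 0.1% polyvinylpyrrolidone, 5% DMSO, pH 7.4) and injected as a Taylor-dispersion gradient, three times per concentration, at 25 °C. Sensorgrams were double-referenced with buffer blanks, and equilibrium binding constants were fitted.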
GSTP1, sequence (P09211 2-210): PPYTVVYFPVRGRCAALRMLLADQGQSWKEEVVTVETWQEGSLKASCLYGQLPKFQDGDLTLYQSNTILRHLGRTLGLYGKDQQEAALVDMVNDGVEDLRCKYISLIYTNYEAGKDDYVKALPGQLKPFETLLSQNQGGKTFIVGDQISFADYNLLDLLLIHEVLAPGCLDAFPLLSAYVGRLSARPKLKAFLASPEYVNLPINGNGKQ

The target in experiment [2] is Human IRBP (Homo sapiens, UniProt P10745).
Human IRBP, sequence (P10745 18-1247): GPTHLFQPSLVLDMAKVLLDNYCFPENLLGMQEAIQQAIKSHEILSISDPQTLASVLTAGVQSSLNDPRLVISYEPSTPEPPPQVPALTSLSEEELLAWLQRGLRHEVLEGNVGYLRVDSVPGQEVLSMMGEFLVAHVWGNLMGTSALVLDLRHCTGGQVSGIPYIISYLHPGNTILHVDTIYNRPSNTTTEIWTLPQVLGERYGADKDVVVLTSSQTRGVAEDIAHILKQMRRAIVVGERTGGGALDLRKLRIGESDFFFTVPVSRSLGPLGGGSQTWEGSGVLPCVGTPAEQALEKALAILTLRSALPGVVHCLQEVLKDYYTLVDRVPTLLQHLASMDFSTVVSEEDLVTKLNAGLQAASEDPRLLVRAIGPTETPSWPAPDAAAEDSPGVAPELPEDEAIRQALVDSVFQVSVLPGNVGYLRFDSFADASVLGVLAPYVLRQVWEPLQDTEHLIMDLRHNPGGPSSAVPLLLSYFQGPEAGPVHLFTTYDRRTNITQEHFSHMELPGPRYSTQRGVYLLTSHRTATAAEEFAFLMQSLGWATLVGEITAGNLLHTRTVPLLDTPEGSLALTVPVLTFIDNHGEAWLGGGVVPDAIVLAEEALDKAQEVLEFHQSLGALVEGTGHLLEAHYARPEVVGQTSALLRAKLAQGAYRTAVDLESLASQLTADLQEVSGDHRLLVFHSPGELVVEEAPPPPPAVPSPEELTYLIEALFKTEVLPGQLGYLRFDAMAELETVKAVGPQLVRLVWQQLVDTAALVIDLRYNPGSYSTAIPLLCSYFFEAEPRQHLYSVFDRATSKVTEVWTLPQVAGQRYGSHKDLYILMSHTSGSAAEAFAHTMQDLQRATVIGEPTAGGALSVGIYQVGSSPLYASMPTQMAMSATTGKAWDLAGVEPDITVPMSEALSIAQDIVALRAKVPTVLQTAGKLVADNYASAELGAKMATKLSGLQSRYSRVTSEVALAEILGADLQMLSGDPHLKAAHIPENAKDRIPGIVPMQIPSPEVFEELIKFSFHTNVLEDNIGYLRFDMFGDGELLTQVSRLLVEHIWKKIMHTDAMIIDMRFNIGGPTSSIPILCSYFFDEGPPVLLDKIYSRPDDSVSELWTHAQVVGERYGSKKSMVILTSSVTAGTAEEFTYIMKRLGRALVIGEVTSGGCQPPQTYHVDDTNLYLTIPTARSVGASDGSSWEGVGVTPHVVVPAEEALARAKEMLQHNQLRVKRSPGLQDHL
The target in experiment [3] is Apo-AII (Homo sapiens, UniProt P02652). In short, it runs like this:
(§1)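 Recombinant human proteins from commercial sources were amine-coupled to a carboxyl sensor chip beside an unmodified reference surface. Test compound in 100% DMSO was diluted to 1–100 µM in running buffer (10 mM PBS, 0.1% polyvinylpyrrolidone, 5% DMSO, pH 7.4) and given as a Taylor-dispersion gradient, three injections each, at 25 °C and 10 Hz. Sensorgrams were zeroed and double-referenced against buffer blanks, and equilibrium constants were fitted.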

Experiment [4] has as its target Apo-E (Homo sapiens, UniProt P02649). In short, it runs like this:
as §1

Experiment [5] concerns the target Apo-M (Homo sapiens, UniProt O95445). An outline of the steps:
as §1

Experiment [6] has as its target Apo-AI (Homo sapiens, UniProt P02647).
Experiment [7] deals with Apo-D (Homo sapiens, UniProt P05090). In short, it runs like this:
as §1

Apo-AII, sequence (P02652 24-100): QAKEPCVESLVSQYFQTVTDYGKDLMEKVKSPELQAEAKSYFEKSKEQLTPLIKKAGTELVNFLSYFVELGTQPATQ
Apo-M, sequence (O95445 whole entry): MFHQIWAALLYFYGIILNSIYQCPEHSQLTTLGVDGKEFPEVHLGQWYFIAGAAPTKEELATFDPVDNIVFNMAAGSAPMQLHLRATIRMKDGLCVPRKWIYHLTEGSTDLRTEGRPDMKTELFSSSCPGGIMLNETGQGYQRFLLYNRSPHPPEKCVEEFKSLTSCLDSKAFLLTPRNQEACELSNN
Apo-D, sequence (P05090 21-189): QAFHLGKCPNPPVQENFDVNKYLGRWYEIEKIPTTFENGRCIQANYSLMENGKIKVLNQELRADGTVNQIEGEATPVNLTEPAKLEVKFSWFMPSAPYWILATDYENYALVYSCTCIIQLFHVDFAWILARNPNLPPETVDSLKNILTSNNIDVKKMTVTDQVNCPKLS
Apo-E, sequence (P02649 19-317): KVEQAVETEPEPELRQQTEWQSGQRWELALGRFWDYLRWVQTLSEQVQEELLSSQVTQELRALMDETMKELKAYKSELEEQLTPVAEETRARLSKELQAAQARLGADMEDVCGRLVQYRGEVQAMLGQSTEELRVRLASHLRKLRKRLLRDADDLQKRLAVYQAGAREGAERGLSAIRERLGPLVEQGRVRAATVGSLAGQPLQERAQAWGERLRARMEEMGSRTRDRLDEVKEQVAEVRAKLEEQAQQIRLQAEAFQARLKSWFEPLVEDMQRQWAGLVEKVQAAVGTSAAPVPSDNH
Apo-AI, sequence (P02647 25-267): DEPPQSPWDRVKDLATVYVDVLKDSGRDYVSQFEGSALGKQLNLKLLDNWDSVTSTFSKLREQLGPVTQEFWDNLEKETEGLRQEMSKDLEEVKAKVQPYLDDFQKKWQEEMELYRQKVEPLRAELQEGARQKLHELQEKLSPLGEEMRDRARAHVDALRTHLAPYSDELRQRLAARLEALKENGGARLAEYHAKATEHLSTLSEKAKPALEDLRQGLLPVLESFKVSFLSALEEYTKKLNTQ

In general, Kd refers to the equilibrium constant for the complex coming apart. Read a low Kd as higher affinity. Turning to `CC1=C(/C=C/C(C)=C/C=C/C(C)=C/C=C/C=C(C)/C=C/C=C(C)/C=C/C2=C(C)C(=O)[C@@H](O)CC2(C)C)C(C)(C)C[C@H](O)C1=O` [Astaxanthin], the Kd in experiment [1] worked out at 150 ± 20 nM; in experiment [2] it was 1640 ± 60 nM.

Consider `CC1=C[C@H](O)CC(C)(C)[C@H]1/C=C/C(C)=C/C=C/C(C)=C/C=C/C=C(C)/C=C/C=C(C)/C=C/C1=C(C)C[C@@H](O)CC1(C)C` [Lutein], for which the Kd was determined as 6100 ± 300 nM in experiment [3]; 21000 ± 1000 nM in experiment [4]; 35000 ± 1000 nM in experiment [5]; 12100 nM in experiment [6]; 1060 ± 200 nM in experiment [2]; 84000 ± 1000 nM in experiment [7].

`CC1=C(/C=C/C(C)=C/C=C/C(C)=C/C=C/C=C(C)/C=C/C=C(C)/C=C/C2=C(C)C[C@@H](O)CC2(C)C)C(C)(C)C[C@H](O)C1` [Zeaxanthin]: the Kd worked out at 1840 ± 90 nM in experiment [3]; 9250 nM in experiment [4]; 53 ± 10 nM in experiment [1]; 81000 ± 9000 nM in experiment [5]; 5620 nM in experiment [6]; 1640 ± 500 nM in experiment [2]. This compound returned a Kd in experiment [7] of 68200 nM.

As for `CC1=C(/C=C/C(C)=C/C=C/C(C)=C/C=C/C=C(C)/C=C/C=C(C)/C=C/C2=C(C)C[C@H](O)CC2(C)C)C(C)(C)C[C@H](O)C1` [meso-Zeaxanthin], the Kd in experiment [3] was 1600 ± 700 nM; in experiment [4], 6220 nM; in experiment [1], 55 ± 30 nM; in experiment [5], 35400 ± 800 nM; in experiment [6] it was 7900 ± 200 nM; in experiment [2] it was 1850 ± 300 nM. Further, the Kd in experiment [7] stood at 45600 nM.

Regarding `CC1=C(/C=C/C(C)=C/C=C/C(C)=C/C=C/C=C(C)/C=C/C=C(C)/C=C/C2=C(C)CCCC2(C)C)C(C)(C)CCC1` [β-Carotene], the Kd in experiment [4] is 400 ± 60 nM; in experiment [5] it was 50 nM; in experiment [6] it was 330 ± 30 nM; in experiment [2], 920 ± 100 nM; in experiment [7] it was 10 nM.
